Test results published in ChEMBL document CHEMBL1138217, “Rapid discovery and structure-activity profiling of novel inhibitors of human immunodeficiency virus type 1 protease enabled by the copper(I)-catalyzed synthesis of 1,2,3-triazoles and their further functionalization” (J Med Chem, 2006).

Key:
[1] = target: Human immunodeficiency virus type 1 protease (Human immunodeficiency virus 1, UniProt Q72874); experiment: Inhibition of HIV1 protease
Outline: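 HIV-1 protease (SF-2-WTQ7K-Pr construct for the isolated inhibitors) at 20 µg/mL with 50 µM fluorogenic substrate Abz-Thr-Ile-Nle/Phe-(p-NO2)Gln-Arg-NH2, in 0.1 M MES, 0.2 M NaCl, pH 5.25, 5% (v/v) glycerol. Crude mixtures were screened at 5 µM as percent inhibition.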

[2] = target: Human immunodeficiency virus type 1 protease (Human immunodeficiency virus 1) (UniProt Q72874); experiment: Inhibition of HIV1 protease at 5 uM
Outline: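 Crude click-reaction DMSO mixtures (azide-alkyne, CuSO4 with copper turning, 1:1 tBuOH/H2O, 50 °C, 5 days) diluted to 5 µM in 0.1 M MES, 0.2 M NaCl, pH 5.25, 5% glycerol; HIV-1 protease 20 µg/mL plus fluorogenic substrate 50 µM added; fluorescence read directly in microplate; percent inhibition; TL-3 100 nM positive control.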

Structure (SMILES): Cc1ccc(Cl)cc1N1CCN(Cc2cn([C@@H](Cc3ccccc3)[C@H](Cc3ccccc3)NC(=O)OC3CCCC3)nn2)CC1
- Ki [1]: 23 nM
- inhibition [2]: 94%

Structure (SMILES): CC(C)C[C@H](NC(=O)OC1CCCC1)[C@H](Cc1ccccc1)n1cc(CN2CCN(c3cccc(C(F)(F)F)c3)CC2)nn1
- Ki [1]: 86 nM
- inhibition [2]: 50%

Structure (SMILES): Cc1ccc(Cl)cc1N1CCN(Cc2cn([C@@H](Cc3ccccc3)[C@H](Cc3ccccc3)NC(=O)O[C@@H]3CCOC3)nn2)CC1
- Ki [1]: 83 nM
- inhibition [2]: 71%

Structure (SMILES): Cc1ccc(Cl)cc1N1CCN(Cc2cn([C@@H](Cc3ccccc3)[C@H](Cc3ccccc3)NC(=O)CC3CCCC3)nn2)CC1
- Ki [1]: > 2500 nM
- inhibition [2]: 28%

Structure (SMILES): Cc1ccc(Cl)cc1N1CCN(Cc2nnn([C@@H](Cc3ccccc3)[C@H](Cc3ccccc3)NC(=O)OC3CCCC3)c2[C@H](C)O)CC1
- Ki [1]: 21 nM

Structure (SMILES): Cc1ccc(C)c(N2CCN(Cc3nnn([C@@H](Cc4ccccc4)[C@H](Cc4ccccc4)NC(=O)OC4CCCC4)c3[C@H](C)O)CC2)c1
- Ki [1]: 10 nM

Structure (SMILES): Cc1ccc(C)c(N2CCN(Cc3cn([C@@H](Cc4ccccc4)[C@H](Cc4ccccc4)NC(=O)OC4CCCC4)nn3)CC2)c1
- IC50 [1]: > 25000 nM
- Ki [1]: 32 nM
- inhibition [2]: 94%

Structure (SMILES): Cc1ccc(C)c(N2CCN(Cc3nnn([C@@H](Cc4ccccc4)[C@H](Cc4ccccc4)NC(=O)OC4CCCC4)c3CO)CC2)c1
- Ki [1]: 14 nM

Structure (SMILES): Cc1ccc(Cl)cc1N1CCN(Cc2nnn([C@@H](Cc3ccccc3)[C@H](Cc3ccccc3)NC(=O)OC3CCCC3)c2[C@@H](C)O)CC1
- Ki [1]: 28 nM
